Active and inactive are the calls of the source. No cut-off for these calls is given here.
Experiments:
[1] = system: Staphylococcus aureus; experiment: Antibacterial activity against Staphylococcus aureus ATCC 29213 by agar disk diffusion method; format: functional
Outline: (§1)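 Agar disk diffusion following standard protocols; test material applied at 200 μg/disk; gentamicin at 20 μg/disk served as the standard. Organisms: S. aureus ATCC 29213, B. subtilis ATCC 6051, E. coli ATCC 25922 and C. albicans ATCC 14053. Read-out was the diameter of the inhibitory zone in mm.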

[2] = system: Bacillus subtilis; experiment: Antibacterial activity against Bacillus subtilis ATCC 6051 by agar disk diffusion method; format: functional, organism-based; outline: as §1
[3] = system: Escherichia coli; experiment: Antibacterial activity against Escherichia coli ATCC 25922 by agar disk diffusion method; format: functional, organism-based; outline: as §1
[4] = system: Candida albicans; experiment: Antifungal activity against Candida albicans ATCC 14053 by agar disk diffusion method; format: functional, organism-based; outline: as §1
[5] = system: U2OS; experiment: Cytotoxicity against human U2OS cells assessed as cell viability after 48 hrs by CellTiter-Blue assay; format: functional, cell-based
Outline: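 Human osteosarcoma U2OS cells were seeded at 250 cells per well in 384-well format and incubated overnight. Each well received 50 nL of a 10 mM DMSO stock, in duplicate, then 48 h at 37 °C. CellTiter-Blue reagent was added, followed by a further 22 h at 37 °C. […] was read at 530/580 nm.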

[6] = system: Staphylococcus aureus; experiment: Antibacterial activity against Staphylococcus aureus ATCC 29213 at 200 ug/disk by agar disk diffusion method; format: functional; settings: read-out: DIZ; outline: as §1
[7] = system: Bacillus subtilis; experiment: Antibacterial activity against Bacillus subtilis ATCC 6051 at 200 ug/disk by agar disk diffusion method; format: functional; settings: read-out: DIZ; outline: as §1
[8] = system: Escherichia coli; experiment: Antibacterial activity against Escherichia coli ATCC 25922 at 200 ug/disk by agar disk diffusion method; format: functional, organism-based; outline: as §1
[9] = system: Candida albicans; experiment: Antifungal activity against Candida albicans ATCC 14053 at 200 ug/disk by agar disk diffusion method; format: functional, organism-based; outline: as §1

## C=C1CC/C=C(\C)[C@H](O)CC(C)(C)[C@H]2C[C@H]12
[1]
  Activity: inactive
[2]
  Activity: inactive
[3]
  Activity: inactive
[4]
  Activity: inactive
[5]
  IC50: > 10 µM

## C/C1=C\CC[C@](C)(O)[C@H]2C[C@@H]2C(C)(C)C[C@H]1O
[6]
  zone of inhibition at 200 µg/disc: 13 mm
[7]
  zone of inhibition at 200 µg/disc: 13 mm
[8]
  Activity: inactive
[9]
  Activity: inactive
[5]
  IC50: > 10 µM

## C/C1=C\C[C@@H](O)[C@](C)(O)[C@H]2C[C@@H]2C(C)(C)C[C@H]1O
[1]
  diameter of the inhibition zone (DIZ): 9 mm
[5]
  IC50: > 10 µM

From ChEMBL document CHEMBL3576777, “Hypocoprins A-C: new sesquiterpenoids from the coprophilous fungus Hypocopra rostrata” (J Nat Prod, 2015)
